Data published in ChEMBL document CHEMBL2069182, “Discovery and optimization of a novel series of GPR142 agonists for the treatment of type 2 diabetes mellitus” (Bioorg Med Chem Lett, 2012).

Legend:
[1] = target: T1, Probable G-protein coupled receptor 142 (Homo sapiens, UniProt Q7Z601); experiment: Agonist activity at human GPR142 expressed in HEK293 cells assessed as inositol phosphate accumulation using [3H]-inositol after 1 hr by scintillation counting; assay type: functional, cell-based
T1 sequence (Q7Z601 whole entry): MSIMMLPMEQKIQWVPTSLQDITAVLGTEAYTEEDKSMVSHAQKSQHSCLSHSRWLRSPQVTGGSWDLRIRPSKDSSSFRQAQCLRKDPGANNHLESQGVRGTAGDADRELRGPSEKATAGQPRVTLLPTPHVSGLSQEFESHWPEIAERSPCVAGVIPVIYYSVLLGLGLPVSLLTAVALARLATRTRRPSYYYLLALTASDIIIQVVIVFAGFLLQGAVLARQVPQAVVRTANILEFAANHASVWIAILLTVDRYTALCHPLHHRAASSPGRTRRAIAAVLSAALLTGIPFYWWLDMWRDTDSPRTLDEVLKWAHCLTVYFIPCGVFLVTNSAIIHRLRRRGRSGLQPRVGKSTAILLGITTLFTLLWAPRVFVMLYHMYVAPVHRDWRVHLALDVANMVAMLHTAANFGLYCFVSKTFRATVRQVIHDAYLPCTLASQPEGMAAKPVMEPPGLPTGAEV
Method in brief: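 HEK293 cells plated at 25,000/well, next day (80–90% confluent) transfected with 100 ng receptor plasmid per well by Lipofectamine; after 6 h switched to inositol-free DMEM/10% dialyzed FCS with 1 µCi/mL [3H]-inositol overnight. Washed in HBSS, then compound dilutions (DMSO) in HBSS/0.01% BSA plus 10 mM LiCl, 37 °C, 1 h. Lysed in ice-cold 20 mM formic acid, 4 °C 5 h, then yttrium silicate SPA beads, scintillation counting. Emax as % of maximal response to 10 mM tryptophan.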

CYP3A4 = CYP3A4 (Homo sapiens, UniProt P08684); experiment: Inhibition of CYP3A4 at 3 uM; assay type: ADME
CYP2D6 = CYP2D6 (Homo sapiens, UniProt P10635); experiment: Inhibition of CYP2D6 at 3 uM; assay type: ADME
[2] = target: T2, Probable G-protein coupled receptor 142 (Homo sapiens) (UniProt Q7Z601); experiment: Agonist activity at human GPR142 expressed in HEK293 cells assessed as inositol phosphate accumulation using [3H]-inositol after 1 hr by scintillation counting relative to tryptophan; assay type: functional, cell-based
T2 sequence (whole entry): T1 sequence (Q7Z601 whole entry)
Method in brief: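 HEK293 cells on poly-D-lysine were transfected next day with 100 ng receptor plasmid/well, then labelled overnight with 1 µCi/mL [3H]-inositol in inositol-free DMEM/10% dialyzed FCS. Cells got graded compound in HBSS/0.01% BSA with 10 mM LiCl for 1 h at 37 °C. They were lysed in ice-cold 20 mM formic acid and counted with yttrium silicate SPA beads. EC50 given; Emax as % of maximal tryptophan response at 10 mM.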

[3] = target: T3, Probable G-protein coupled receptor 142 (Mus musculus, UniProt Q7TQN9); experiment: Agonist activity at mouse GPR142 assessed as inositol phosphate accumulation; assay type: functional
T3 sequence (Q7TQN9 whole entry): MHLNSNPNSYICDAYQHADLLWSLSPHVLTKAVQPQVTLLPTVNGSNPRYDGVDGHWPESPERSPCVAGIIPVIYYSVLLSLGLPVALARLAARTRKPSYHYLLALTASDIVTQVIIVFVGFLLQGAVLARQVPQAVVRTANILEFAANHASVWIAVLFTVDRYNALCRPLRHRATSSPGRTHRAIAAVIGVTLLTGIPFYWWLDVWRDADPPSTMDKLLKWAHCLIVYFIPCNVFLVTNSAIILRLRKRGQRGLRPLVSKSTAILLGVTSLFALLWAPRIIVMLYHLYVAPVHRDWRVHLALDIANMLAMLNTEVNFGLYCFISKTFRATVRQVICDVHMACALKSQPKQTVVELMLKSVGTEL

[4] = target: T1, Probable G-protein coupled receptor 142; experiment: Agonist activity at human GPR142 expressed in HEK293 cells assessed as inositol phosphate accumulation using [3H]-inositol after 1 hr by scintillation counting in presence of human serum; assay type: functional, cell-based
Method in brief: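 Same transfected HEK293 [3H]-inositol IP accumulation protocol as buffer assay, but compound incubation (10 mM LiCl, 37 °C, 1 h) run in 100% human serum instead of HBSS/0.01% BSA. Formic acid lysis, SPA bead scintillation read-out. Emax expressed as % of maximal 10 mM tryptophan response.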

[5] = target: T2, Probable G-protein coupled receptor 142 (Homo sapiens); experiment: Agonist activity at human GPR142 expressed in HEK293 cells assessed as inositol phosphate accumulation using [3H]-inositol after 1 hr by scintillation counting in presence of human serum relative to tryptophan; assay type: functional, cell-based
Method in brief: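 Transiently transfected HEK293 cells were labelled overnight with 1 µCi/mL tritiated inositol, then given graded compound in 100% human serum (in place of HBSS/0.01% BSA) with 10 mM LiCl for 1 h at 37 °C. Lysis was in ice-cold 20 mM formic acid, with SPA-bead scintillation read-out. EC50 given; Emax as % of maximal tryptophan response.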

Cytochrome P450 3A4 = Cytochrome P450 3A4 (Homo sapiens, UniProt P08684); experiment: Inhibition of CYP3A4; assay type: ADME
Cytochrome P450 2D6 = Cytochrome P450 2D6 (Homo sapiens, UniProt P10635); experiment: Inhibition of CYP2D6; assay type: ADME
Rattus norvegicus = experiment: Clearance in rat at 0.5 mg/kg, iv; assay type: ADME, organism-based; set-up: dose 0.5 mg/kg, route intravenous; details: in vivo
Method in brief: (§1)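 Rats dosed iv at 0.5 mg/kg; clearance, steady-state volume of distribution and mean residence time derived.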

[6] = Volume of distribution at steady state in rat at 0.5 mg/kg, iv; assay type: ADME, organism-based; set-up: dose 0.5 mg/kg, route intravenous; details: in vivo, read-out: Vdss; method in brief: as §1
[7] = Mean residence time in rat at 0.5 mg/kg, iv; assay type: ADME, organism-based; set-up: dose 0.5 mg/kg, route intravenous; details: in vivo; method in brief: as §1
[8] = Oral bioavailability in rat at 2 mg/kg; assay type: ADME, organism-based; details: in vivo
Method in brief: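 Rats given 2.0 mg/kg po; bioavailability (%F) determined against iv dosing at 0.5 mg/kg.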

[9] = Metabolic stability in rat liver microsomes assessed as compound remaining after 30 mins; assay type: ADME, Microsome; details: read-out: Stability
Method in brief: (§2)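 Human or rat liver microsomes incubated with compound for 30 min; percent parent remaining quantified by LC/MS in a high-throughput format.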

[10] = Metabolic stability in human liver microsomes assessed as compound remaining after 30 mins; assay type: ADME, Microsome; details: read-out: Stability; method in brief: as §2
[11] = Induction of insulin secretion in mouse pancreatic islets in presence of 16.7 mM of glucose; assay type: functional; details: Pancreatic islet
Method in brief: (§3)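 Isolated mouse islets stimulated in 16.7 mM glucose with 0.625% HSA and 1% DMSO; insulin secretion measured, Emax reported as percentage.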

[12] = Induction of insulin secretion in mouse pancreatic islets in presence of 16.7 mM of glucose relative to control; assay type: functional; details: Pancreatic islet; method in brief: as §3
Cytochrome P450 2C9 = Cytochrome P450 2C9 (Homo sapiens, UniProt P11712); experiment: Inhibition of CYP2C9; assay type: ADME
Hepatocyte = experiment: Clearance in rat hepatocytes assessed per 10^-6 cells; assay type: ADME, cell-based
[13] = Half life in rat hepatocytes; assay type: ADME, cell-based, Liver, Hepatocyte

Chain of CYP3A4 (P08684 whole entry): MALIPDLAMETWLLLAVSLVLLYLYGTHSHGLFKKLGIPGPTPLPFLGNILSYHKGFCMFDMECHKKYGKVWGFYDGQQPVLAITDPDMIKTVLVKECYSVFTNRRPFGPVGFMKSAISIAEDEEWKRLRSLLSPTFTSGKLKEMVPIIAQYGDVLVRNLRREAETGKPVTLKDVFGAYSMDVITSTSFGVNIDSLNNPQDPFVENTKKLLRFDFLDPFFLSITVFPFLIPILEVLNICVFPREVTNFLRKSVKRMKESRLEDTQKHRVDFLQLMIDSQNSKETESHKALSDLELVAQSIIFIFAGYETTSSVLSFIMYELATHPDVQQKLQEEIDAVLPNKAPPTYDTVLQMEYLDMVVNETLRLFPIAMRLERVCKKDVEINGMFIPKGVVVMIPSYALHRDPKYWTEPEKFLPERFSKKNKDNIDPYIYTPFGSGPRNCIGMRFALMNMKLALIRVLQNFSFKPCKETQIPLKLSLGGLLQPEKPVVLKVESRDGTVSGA
Chain of CYP2D6 (P10635 whole entry): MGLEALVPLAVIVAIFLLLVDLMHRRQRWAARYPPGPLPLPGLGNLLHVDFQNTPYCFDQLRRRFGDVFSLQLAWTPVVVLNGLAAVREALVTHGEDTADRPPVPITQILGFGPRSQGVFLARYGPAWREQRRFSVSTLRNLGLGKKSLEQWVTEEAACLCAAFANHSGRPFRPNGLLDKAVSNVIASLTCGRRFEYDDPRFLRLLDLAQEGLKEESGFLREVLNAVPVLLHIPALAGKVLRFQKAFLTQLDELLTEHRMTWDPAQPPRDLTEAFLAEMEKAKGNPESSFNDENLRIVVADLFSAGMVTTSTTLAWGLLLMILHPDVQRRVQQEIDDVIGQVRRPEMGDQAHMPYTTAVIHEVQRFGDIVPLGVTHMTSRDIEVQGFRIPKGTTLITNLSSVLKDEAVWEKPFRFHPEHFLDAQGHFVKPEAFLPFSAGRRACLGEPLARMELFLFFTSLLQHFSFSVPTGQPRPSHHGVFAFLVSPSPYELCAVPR
Chain of Cytochrome P450 3A4 (P08684 whole entry): as the sequence (P08684 whole entry) above
Chain of Cytochrome P450 2D6 (P10635 whole entry): as the sequence (P10635 whole entry) above
Chain of Cytochrome P450 2C9 (P11712 whole entry): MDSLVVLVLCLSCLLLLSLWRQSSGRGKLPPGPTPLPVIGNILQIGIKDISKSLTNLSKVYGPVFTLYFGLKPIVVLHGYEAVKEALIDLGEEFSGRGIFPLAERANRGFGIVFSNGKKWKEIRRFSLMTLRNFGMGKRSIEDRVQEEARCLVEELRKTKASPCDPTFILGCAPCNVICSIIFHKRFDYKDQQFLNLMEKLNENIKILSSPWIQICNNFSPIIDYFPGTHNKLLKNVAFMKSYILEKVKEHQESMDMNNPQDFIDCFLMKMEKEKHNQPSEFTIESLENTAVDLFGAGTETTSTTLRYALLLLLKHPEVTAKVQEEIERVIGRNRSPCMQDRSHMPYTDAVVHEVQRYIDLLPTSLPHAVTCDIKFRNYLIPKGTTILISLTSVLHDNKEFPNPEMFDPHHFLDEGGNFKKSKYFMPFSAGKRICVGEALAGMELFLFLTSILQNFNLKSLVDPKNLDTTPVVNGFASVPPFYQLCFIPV

Compound	EC50 [1] [nM]	inhibition at 3 µM (CYP3A4) [%]	inhibition at 3 µM (CYP2D6) [%]	Emax [2] [%]	further results
NCC(=O)Nc1cc(-c2ccncc2)c[nH]c1=O	> 33000	–	–	–	–
O=C(Nc1cc(-c2ccn[nH]2)c[nH]c1=O)[C@H](Cc1ccccc1)NCc1cscn1	200	18	29	–	–
O=C(Nc1ccccc1)[C@H](Cc1ccccc1)NCc1cscn1	3300	24	36	–	–
CC(=O)N[C@@H](Cc1ccccc1)C(=O)Nc1cc(-c2ccncc2)c[nH]c1=O	> 33000	–	–	–	–
N[C@@H](Cc1ccccc1)C(=O)Nc1cc(-c2ccncc2)c[nH]c1=O	4800	–	–	115	EC50 [3]: 1400 nM
COc1ccc(-c2ccncc2)cc1NC(=O)[C@H](Cc1ccccc1)NCc1cscn1	89	–	–	–	EC50 [4]: 1000 nM
O=C(Nc1cc(-c2ccncc2)c[nH]c1=O)[C@H](Cc1ccccc1)NCCc1ccccc1	780	–	–	67	–
Cc1cc(-c2cccc(NC(=O)[C@H](Cc3ccccc3)NCc3cscn3)c2)ccn1	52	63	74	–	–
COc1cc(NC(=O)[C@H](Cc2ccccc2)NCc2cscn2)cc(-c2ccncc2)c1	53	–	–	–	EC50 [4]: 810 nM
O=C(Nc1cc(-c2ccncc2)c[nH]c1=O)[C@H](Cc1ccccc1)NCC1CC1	760	–	–	106	–
Cn1cc(-c2c[nH]c(=O)c(NC(=O)[C@H](Cc3ccccc3)NCc3cscn3)c2)cn1	230	24	21	–	–
Cc1ccc(C[C@H](N)C(=O)Nc2cc(-c3ccncc3)c[nH]c2=O)cc1	6600	–	–	73	–
Cc1cc(-c2c[nH]c(=O)c(NC(=O)[C@H](Cc3ccccc3)NCc3cscn3)c2)ccn1	67	22	20	90	EC50 [4]: 290 nM; Emax [5]: 97%; IC50 (Cytochrome P450 3A4): > 30 µM; IC50 (Cytochrome P450 2D6): > 30 µM; clearance (Rattus norvegicus): 2.6 L/h/kg; Vd [6]: 0.75 L/kg; MRT [7]: 18 min; bioavailability [8]: 19%; remaining at 0.5 h [9]: 11%; remaining at 0.5 h [10]: 10%
O=C(Nc1cccc(-c2cn[nH]c2)c1)[C@H](Cc1ccccc1)NCc1cscn1	180	82	90	–	–
Nc1cc(-c2cccc(NC(=O)[C@H](Cc3ccccc3)NCc3cscn3)c2)ccn1	210	38	42	–	–
N[C@H](C(=O)Nc1cc(-c2ccncc2)c[nH]c1=O)c1ccccc1	> 33000	–	–	–	–
O=C(Nc1nccc(-c2ccncc2)n1)[C@H](Cc1ccccc1)NCc1cscn1	360	–	–	–	EC50 [4]: 290 nM
N[C@@H](Cc1cccc(Cl)c1)C(=O)Nc1cc(-c2ccncc2)c[nH]c1=O	> 33000	–	–	50	–

Compound	EC50 [1] [nM]	inhibition at 3 µM (CYP3A4) [%]	inhibition at 3 µM (CYP2D6) [%]	Emax [2] [%]	further results
N[C@@H](CC1CCCCC1)C(=O)Nc1cc(-c2ccncc2)c[nH]c1=O	> 33000	–	–	30	–
O=C(CCc1ccccc1)Nc1cc(-c2ccncc2)c[nH]c1=O	> 33000	–	–	–	–
COc1ccc(NC(=O)[C@H](Cc2ccccc2)NCc2cscn2)cc1-c1ccncc1	240	–	–	–	EC50 [4]: 980 nM
N[C@@H](Cc1ccc(F)cc1)C(=O)Nc1cc(-c2ccncc2)c[nH]c1=O	4200	–	–	102	–
O=C(Nc1cccc(-c2ccncc2)c1)[C@H](Cc1ccccc1)NCc1cscn1	67	97	95	–	EC50 [4]: 970 nM
COc1ccc(C[C@H](N)C(=O)Nc2cc(-c3ccncc3)c[nH]c2=O)cc1	25000	–	–	40	–
O=C(Nc1cccc(-c2cc[nH]n2)c1)[C@H](Cc1ccccc1)NCc1cscn1	67	59	36	–	–
O=C(Nc1cccc(-c2ccccc2)c1)[C@H](Cc1ccccc1)NCc1cscn1	640	57	46	–	–
N[C@H](Cc1ccccc1)C(=O)Nc1cc(-c2ccncc2)c[nH]c1=O	13000	–	–	93	–
Cn1ccc(-c2cccc(NC(=O)[C@H](Cc3ccccc3)NCc3cscn3)c2)n1	1900	30	12	–	–
O=C(Nc1cc(-c2ccncc2)c[nH]c1=O)[C@H](Cc1ccccc1)NCc1ccccc1	830	–	–	97	–
N[C@@H](Cc1ccccc1Cl)C(=O)Nc1cc(-c2ccncc2)c[nH]c1=O	> 33000	–	–	42	–
N[C@@H](Cc1ccc(Cl)cc1)C(=O)Nc1cc(-c2ccncc2)c[nH]c1=O	3800	–	–	105	–
N#Cc1ccc(C[C@H](N)C(=O)Nc2cc(-c3ccncc3)c[nH]c2=O)cc1	4600	–	–	79	–
O=C(Nc1cc(-c2ccncc2)c[nH]c1=O)[C@H](Cc1ccccc1)NCc1cscn1	93	97	95	120	EC50 [4]: 500 nM; Emax [5]: 100%; EC50 [11]: 2700 nM; Emax [12]: 88%
O=C(O)c1cc(NC(=O)[C@H](Cc2ccccc2)NCc2cscn2)cc(-c2ccncc2)c1	110	–	–	–	EC50 [4]: 480 nM; IC50 (Cytochrome P450 3A4): > 30 µM; IC50 (Cytochrome P450 2D6): > 30 µM; IC50 (Cytochrome P450 2C9): > 30 µM; clearance (Rattus norvegicus): 2.9 L/h/kg; Vd [6]: 0.5 L/kg; MRT [7]: 12 min; bioavailability [8]: 0%; remaining at 0.5 h [9]: 74%; CLH (Hepatocyte): 18 µL/min; half-life [13]: 39 min
Cn1cc(-c2cccc(NC(=O)[C@H](Cc3ccccc3)NCc3cscn3)c2)cn1	180	36	42	–	–
